Screening data from PubChem BioAssay.
Rows were chosen to be rich in hits. Some 3.8% of all compounds tested hit in one or more screens of this group.
MPTP block: blocks calcium-induced mitochondrial swelling; isolated mouse mitochondria, Ca2+ swelling absorbance, 30 min; inhibition, % at 10 µM; 360,000 tested, 1.4% active; AID 602449;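 active = inhibition of 50% or more, scaled per plate between neutral and stimulator controls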
CHO parental Ca: signal in parental CHO cells, OX1R antagonist counter-screen; parental CHO-K1, ATP-induced calcium, Fluo-8 fluorescence; inhibition, % at 5.6 µM; 330,000 tested, 0.63% active; AID 463079;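 active = inhibition above that plate's mean sample inhibition plus 3 SD, cut at about 26% in these data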
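Test system: untransfected parental CHO cell line. Compound: one dose, 5.6 µM nominal. Detection: intracellular calcium via Fluo-8 no-wash fluorescent dye. Measure: % inhibition. Benchmarks: ATP-challenged DMSO wells low, unchallenged DMSO wells high.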
GPR7 antagonist: human neuropeptides B/W receptor 1 antagonism; P48145; GPR7-expressing cells, fluorescence antagonist assay; inhibition, % at 4.4 µM; 290,000 tested, 1.1% active; AID 1861; in the data active = inhibition above about 16%, passing the limit was not always enough;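 also: cells stimulated with the agonist NPW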
Target sequence (P48145 whole entry, looked up): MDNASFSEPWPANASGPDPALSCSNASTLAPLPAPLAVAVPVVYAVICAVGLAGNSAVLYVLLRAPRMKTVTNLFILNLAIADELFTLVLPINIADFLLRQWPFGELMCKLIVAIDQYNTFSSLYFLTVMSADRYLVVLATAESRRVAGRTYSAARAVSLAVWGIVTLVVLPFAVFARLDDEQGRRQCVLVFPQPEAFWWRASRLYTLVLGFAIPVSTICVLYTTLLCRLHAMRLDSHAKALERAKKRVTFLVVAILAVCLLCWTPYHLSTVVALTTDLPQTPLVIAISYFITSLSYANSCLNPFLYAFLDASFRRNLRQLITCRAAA
OX1R antag-1: antagonists of human orexin 1 receptor (OX1R); O43613; OX1R-expressing cells, FRET antagonist read-out; inhibition, % at 6.6 µM; 330,000 tested, 1.8% active; AID 485270; in the data active = inhibition mostly above about 38%, no sharp cut-off; inactive = mostly below about 40%
OX1R antag-2: blocks the human orexin 1 receptor. CHO/OX1R cells, Fluo-8 calcium fluorescence, orexin A. inhibition, % at 5 µM. O43613. 330,000 tested, 0.43% active;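 active = inhibition above its plate's threshold, mean inhibition of all tested compounds on the plate plus 3 SD, cut at about 37% in these data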
Of the large screens only hits and unclear results are named; the others gave an inactive call.

CC(C)C[C@H]1CN=C(Nc2ccccc2)N1CCc1cccc(F)c1	CHO parental Ca 50, OX1R antag-2 87 (no result: GPR7 antagonist)
Cc1nc(C(=O)O)nn1-c1ccc([N+](=O)[O-])cc1	OX1R antag-1 46
CCCCn1c(N)c(N(CCOC)C(=O)c2ccc(NC3CC3)c([N+](=O)[O-])c2)c(=O)[nH]c1=O	OX1R antag-1 47 (no result: GPR7 antagonist)
O=C(COc1cccnc1[N+](=O)[O-])c1ccc(Cl)s1	none
Cc1ccc(S(=O)(=O)NNC(=S)NC(=O)c2ccc([N+](=O)[O-])cc2)cc1	OX1R antag-1 70
Cc1nn(C)c2c1NC(=O)CS2	none (no result: CHO parental Ca, GPR7 antagonist, OX1R antag-1, OX1R antag-2)
Cc1ccc(-n2nc(C)c(=O)c(-c3ccccc3)c2NC(=O)c2cccs2)cc1	none
Cc1ccc2nc(N/N=C/c3ccccc3C#N)nc(-c3ccccc3)c2c1	none
COc1ccc(-c2nnc(CSc3nnc(-c4ccncc4)n3C3CCCCC3)o2)cc1OC	none
O=C(NCc1ccc2c(c1)OCO2)C1CC(=O)N(CCc2ccc(Cl)cc2)C1 (stereo not given)	none
COc1ccccc1C(=O)NC(=S)Nc1cccnc1Cl	OX1R antag-1 47
Cn1c2ccccc2c2nnc(N/N=C/c3ccc(O)cc3)nc21	none (no result: GPR7 antagonist)
O=C(O)CNC(=O)c1ccc(Sc2ccccc2)c([N+](=O)[O-])c1	OX1R antag-1 64
Cc1cccc(NC(=O)c2ccc([N+](=O)[O-])s2)n1	OX1R antag-1 36
Cc1ccc(NC(=S)N(CCCN2CCCC2)Cc2cccn2Cc2ccc(Cl)cc2)cc1Cl	none
COc1ccc(S(=O)(=O)Nc2ccc3c(c2)OCCO3)cc1Cl	none
[O-][n+]1cccc2c(Br)cc(Br)c(O)c21	CHO parental Ca 30
CCOc1cccc(/C=C/c2ccc3cccc(O)c3n2)c1OC	CHO parental Ca 48
Cc1cccc(C)c1NC(=O)C(c1ccnc2ccccc12)n1c(=O)c(-c2ccco2)nc2ccccc21 (stereo not given)	none (no result: CHO parental Ca, GPR7 antagonist, OX1R antag-1, OX1R antag-2)
C=CCNC(=O)c1ccc(Sc2ccccc2)c([N+](=O)[O-])c1	none
NS(=O)(=O)c1ccc(CCNC(=O)CSc2ccc(Cl)cc2)cc1	CHO parental Ca 35
COc1ccc(/C=C/C(=O)c2cc(F)ccc2OC(=O)c2ccccc2OC)cc1OC	GPR7 antagonist 17 (no result: CHO parental Ca, OX1R antag-1, OX1R antag-2)
COc1ccc(/C=C2\Oc3cc(OCC(=O)N4CCC[C@H]4C(=O)O)ccc3C2=O)c(OC)c1OC	none
Clc1ccc(COn2c(-c3ccccc3)nc3ccccc32)cc1	OX1R antag-1 54
Cc1cc(C(=O)NC2CCCc3c2cnn3-c2cccc(C)c2C)no1 (stereo not given)	none
COC(=O)c1ccccc1S(=O)(=O)NCc1nc2nc(C)cc(C)n2n1	none
CCOCCCn1c(=N)c(C(=O)NCCN2CCOCC2)cc2c(=O)n3cccc(C)c3nc21	OX1R antag-1 57
CCNc1cc(Nc2c(C)n(C)n(-c3ccccc3)c2=O)c([N+](=O)[O-])c2nonc12	none
COC(=O)c1sc(N2CCN(c3ccc(Cl)cc3)CC2)nc1N	CHO parental Ca 44
CC(OC(=O)c1ccc2ccccc2c1)C(=O)N(C)Cc1ccccc1 (stereo not given)	OX1R antag-1 38 (no result: GPR7 antagonist)
N/C(=N\c1nc2ccccc2o1)NC(=O)c1ccccc1	none
COc1cccc(-c2cc(C(=O)Nc3cccc(O)c3)no2)c1	OX1R antag-1 71
CCNC(=O)O/N=C1\CCCCC1c1ccc([N+](=O)[O-])cc1[N+](=O)[O-] (stereo not given)	OX1R antag-1 46
CC(=O)NC(c1ccccc1)c1nc(/C=C/c2ccccc2)cs1 (stereo not given)	none (no result: CHO parental Ca, GPR7 antagonist, OX1R antag-1, OX1R antag-2)
O=C(Nc1ccc2cn[nH]c2c1)c1c(Cl)cccc1Cl	none
CCn1ccnc1CN(C)Cc1c(C(=O)N2CCCCCCC2)nc2ccc(Cl)cn12	none
CCOc1cccc(NC(=O)/C(C#N)=C\c2cn(CC(=O)O)c3ccccc23)c1	OX1R antag-1 55
COCCN(CCOC)C(=O)COC(=O)c1cc([N+](=O)[O-])ccc1Cl	OX1R antag-1 48
Cc1cccc(C(=O)NC2CCN(S(=O)(=O)c3ccc(F)cc3)CC2)c1	CHO parental Ca 41
O=C(CN(Cc1ccccc1)C(=O)c1cccc([N+](=O)[O-])c1)Nc1c(Cl)cc(Cl)cc1Cl	none
Cc1cc(NC(=O)CSc2nnc(-c3ccc([N+](=O)[O-])cc3)o2)no1	OX1R antag-1 59
O=C(NNC(=O)c1ccccc1O)c1ccc(-c2ccc([N+](=O)[O-])cc2)o1	OX1R antag-1 55 (no result: GPR7 antagonist)
Cc1ccc(S(=O)(=O)N2CCCC2C(=O)OCc2nc3ccccc3s2)cc1 (stereo not given)	CHO parental Ca 59
